Diaph act CS: counter-screen for diaphorase-based assays: diaphorase activators and chemical reducers | hit rate 0.005% among 190,000 | Diaphorase/resazurin coupled assay, resorufin fluorescence, 16 min; active compounds read high; 1 = vehicle wells, 0 = NADH-free wells | activation factor at 20 µM | AID 1229;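 active = diaphorase activity raised at least twofold by the compound at 20 µM; inactive = activation factor below 2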
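Assay system: bacterial diaphorase enzyme (C. kluyveri) / Input: enzyme 0.07 U/mL final / Medium: 50 mM HEPES pH 7.4 with 4.542 mM MgCl2, 0.005% Tween 20 / Doses: single compound dose of 20 µM, 1% DMSO final / Incubation: 16 min enzyme reaction, ambient temperature / Signal: fluorescence, excitation 544 nm and emission 590 nm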
L major viab: reduces viability of Leishmania major promastigotes; hit rate 9% among 200,000; AID 1063; resazurin fluorescence viability; inhibition, % at 10 µM; in the data active = inhibition above about 50%;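 also: promastigotes grown with compound for 44 hours at 28 °C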
PMI act: activators of human phosphomannose isomerase | hit rate 0.005% among 190,000 | activation factor at 20 µM | P34949 | purified human PMI, coupled resazurin fluorescence, 20 min; active compounds read high; 1 = vehicle control, 0 substrate-free wells | AID 1214;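 active = activation factor of 2 or more at 20 µM, relative to plate controls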
Target sequence (P34949 whole entry, looked up): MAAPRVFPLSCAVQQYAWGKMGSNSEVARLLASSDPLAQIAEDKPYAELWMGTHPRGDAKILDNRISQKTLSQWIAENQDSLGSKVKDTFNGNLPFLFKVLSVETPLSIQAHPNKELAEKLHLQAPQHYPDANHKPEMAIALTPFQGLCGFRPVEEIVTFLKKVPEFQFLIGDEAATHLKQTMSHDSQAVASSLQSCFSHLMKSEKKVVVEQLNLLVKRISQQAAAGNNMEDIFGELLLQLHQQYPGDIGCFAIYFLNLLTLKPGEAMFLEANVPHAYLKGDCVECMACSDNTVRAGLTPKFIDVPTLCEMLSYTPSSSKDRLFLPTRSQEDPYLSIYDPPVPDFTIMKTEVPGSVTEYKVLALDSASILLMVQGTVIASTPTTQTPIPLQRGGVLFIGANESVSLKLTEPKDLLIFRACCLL
PMI act satM6P: PMI (human) activation, high substrate; coupled PMI enzyme assay, resazurin fluorescence, 20 min; active compounds read high; 1 = untreated enzyme, 0 = substrate-free blank; hit rate 0.34% among 190,000; activation factor at 20 µM; P34949;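 active = activation factor of 2 or more at 20 µM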
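Material: human phosphomannose isomerase with PGI, G6PDH, diaphorase coupling enzymes; amount: PMI at 15 ng/mL final; also added: Mannose-6-phosphate 1.0 mM (near-saturating) plus 0.22 mM NADP+; incubation: enzyme reaction with compound 20 min at room temperature; signal: resorufin fluorescence (Ex 544/Em 590 nm) from resazurin via diaphorase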
WT yeast gro inh: growth inhibition of WT yeast, mitochondrial fusion screen | mitochondrial fusion phenotypic screen, WT strain | inhibition, % at 10 µM | hit rate 2.1% among 190,000; in the data active = inhibition above about 58%; tested in S. cerevisiae
A number is an active result. Sampled rows, rich in hits. Any-hit rate of the full collection: about 10%.

For O=[N+]([O-])c1cccc(/C=N/n2c(C3CCCCC3)n[nH]c2=S)c1 the results were Diaph act CS inactive, L major viab inactive, PMI act inactive, PMI act satM6P inactive and WT yeast gro inh inactive.
`O=C(c1cnn2c(C(F)(F)F)cc(-c3ccc(Br)cc3)nc12)N1CCOCC1` gave Diaph act CS inactive, L major viab inactive, PMI act inactive, PMI act satM6P inactive and WT yeast gro inh inactive.
Screening CCn1ccnc1CN(C)Cc1cn(C)nc1-c1ccccc1F returned Diaph act CS inactive, L major viab inactive, PMI act inactive, PMI act satM6P inactive and WT yeast gro inh inactive.
`Cc1ccc(NC(=O)OCc2ccccc2S(C)=O)cc1` (centres undefined) gave Diaph act CS inactive, L major viab inactive, PMI act inactive, PMI act satM6P inactive and WT yeast gro inh inactive.
Screening CCSc1ncc(/C=N/Nc2ccccc2)n1C returned Diaph act CS inactive, L major viab inactive, PMI act inactive, PMI act satM6P inactive and WT yeast gro inh 71.0.
For C=CCNC1=C(Cl)C(=O)c2ccccc2C1=O the results were Diaph act CS inactive, L major viab inactive, PMI act inactive, PMI act satM6P inactive and WT yeast gro inh inactive.
Screening CCn1ccnc1CN(C)Cc1cn(-c2cc(C)ccc2C)nc1-c1ccccc1 returned Diaph act CS inactive, L major viab 93.0, PMI act inactive, PMI act satM6P inactive and WT yeast gro inh 61.2.
For Cc1ccc(OCC(=O)Nc2cccc(S(=O)(=O)N3CCCCC3)c2)c([N+](=O)[O-])n1 the results were Diaph act CS inactive, L major viab inactive, PMI act inactive, PMI act satM6P inactive and WT yeast gro inh inactive.
CC(CSc1nc2ccccc2s1)Cn1c(N2CCCC2)nc2c1c(=O)[nH]c(=O)n2C (centres undefined) was read as Diaph act CS inactive, L major viab 52.5, PMI act inactive, PMI act satM6P inactive and WT yeast gro inh inactive.
CC(CNC(=O)COc1ccccc1)OC(=O)Nc1ccc(Cl)c(Cl)c1 (centres undefined) was read as Diaph act CS inactive, L major viab inactive, PMI act inactive, PMI act satM6P inactive and WT yeast gro inh 82.1.
`Brc1ccc(-c2csc3ncnc(-n4nnc5ccccc54)c23)cc1` gave Diaph act CS inactive, L major viab inactive, PMI act inactive, PMI act satM6P inactive and WT yeast gro inh inactive.
Nc1c(S(=O)(=O)c2cccc(Cl)c2)c2nc3ccccc3nc2n1/N=C/c1ccc(O)c(O)c1 was read as Diaph act CS inactive, L major viab 99.6, PMI act inactive, PMI act satM6P inactive and WT yeast gro inh inactive.
Screening c1ccc(CN(Cc2cccs2)C(c2cccs2)c2nnnn2C2CCCC2)cc1 (centres undefined) returned Diaph act CS inactive, L major viab 89, PMI act inactive, PMI act satM6P inactive and WT yeast gro inh inactive.
Cc1cc(C)cc(NC(=O)c2ccc(Cn3nc(C)c(Cl)c3C)o2)c1 was read as Diaph act CS inactive, L major viab inactive, PMI act inactive, PMI act satM6P inactive and WT yeast gro inh 73.6.
For COc1cc2c(cc1NC(=O)CSc1nc3cc(Cl)ccc3s1)oc1ccccc12 the results were Diaph act CS inactive, L major viab 50.6, PMI act inactive, PMI act satM6P inactive and WT yeast gro inh inactive.
`CCCC(c1nnnn1C(C)(C)C)N1CCN(C(=O)c2ccco2)CC1` (centres undefined) gave Diaph act CS inactive, L major viab inactive, PMI act inactive, PMI act satM6P inactive and WT yeast gro inh inactive.
Screening Oc1ccc(CN2CCN(c3ccccc3)CC2)c2cccnc12 returned Diaph act CS inactive, L major viab 100, PMI act inactive, PMI act satM6P inactive and WT yeast gro inh inactive.
C/C(Cc1ccccc1)=N/NC(=O)CCCC(=O)N/N=C(/C)Cc1ccccc1 was read as Diaph act CS inactive, L major viab inactive, PMI act inactive, PMI act satM6P inactive and WT yeast gro inh inactive.
`Cc1ccc(C(=O)NC(=S)NCC(=O)c2ccccc2)cc1` gave Diaph act CS inactive, L major viab inactive, PMI act inactive, PMI act satM6P inactive and WT yeast gro inh 61.
For Cc1noc(NS(=O)(=O)c2ccc(N/C=C/C(=O)c3ccc(F)cc3)cc2)c1C the results were Diaph act CS inactive, L major viab inactive, PMI act inactive, PMI act satM6P inactive and WT yeast gro inh inactive.
For CCCCN(CCCC)S(=O)(=O)c1ccc(C(=O)Nc2nnc(COC)o2)cc1 the results were Diaph act CS inactive, L major viab inactive, PMI act inactive, PMI act satM6P inactive and WT yeast gro inh inactive.
For O=C1C2CCCN2C(=O)N1CCCCN1CCN(c2cccc(Cl)c2)CC1 (centres undefined) the results were Diaph act CS inactive, L major viab inactive, PMI act inactive, PMI act satM6P inactive and WT yeast gro inh inactive.
`COc1ccc(C(O)(C(=O)NNc2ccc(C)cc2)c2cccs2)cc1` (centres undefined) gave Diaph act CS inactive, L major viab inactive, PMI act inactive, PMI act satM6P inactive and WT yeast gro inh inactive.
For COc1ccc(O)c(/C=N/Nc2nc3ccccc3[nH]2)c1 the results were Diaph act CS inactive, L major viab 88.4, PMI act inactive, PMI act satM6P inactive and WT yeast gro inh inactive.
Cc1cc(C)nc(NCCO)n1 was read as Diaph act CS inactive, L major viab inactive, PMI act inactive, PMI act satM6P inactive and WT yeast gro inh inactive.
O=C(N/N=C/c1ccc(-c2cccc(C(F)(F)F)c2)o1)c1ccccc1O was read as Diaph act CS inactive, L major viab 98, PMI act inactive, PMI act satM6P inactive and WT yeast gro inh inactive.
`CCOC(=O)C1(CCOC)CCN(Cc2nc(-c3cccs3)oc2C)CC1` gave Diaph act CS inactive, L major viab inactive, PMI act inactive, PMI act satM6P inactive and WT yeast gro inh inactive.
`CCOC(=O)c1[nH]c2ccc(Cl)cc2c1NC(=O)/C=C/c1ccc2c(c1)OCO2` gave Diaph act CS inactive, L major viab inactive, PMI act inactive, PMI act satM6P inactive and WT yeast gro inh inactive.
COc1ccc2oc(=O)c(-c3csc(Nc4cccc(O)c4)n3)cc2c1 was read as Diaph act CS inactive, L major viab 98.9, PMI act inactive, PMI act satM6P inactive and WT yeast gro inh 74.0.
COc1ccc(N2CCc3c(C)nc4c(OC)cc(OC)cc4c32)c(OC)c1 was read as Diaph act CS inactive, L major viab 101, PMI act inactive, PMI act satM6P inactive and WT yeast gro inh inactive.
Screening Cc1cc(-c2nc3ncccc3o2)ccc1NC(=S)NC(=O)C(C)C returned Diaph act CS inactive, L major viab inactive, PMI act inactive, PMI act satM6P inactive and WT yeast gro inh inactive.

Source: PubChem BioAssay (several laboratories)
